Experimental data as given in ChEMBL document CHEMBL4819071, “Design, synthesis and in-vitro evaluation of fluorinated triazoles as multi-target directed ligands for Alzheimer disease” (Bioorg Med Chem Lett, 2021).
One block for each molecule: values may come before it. Active and inactive are the calls of the source. The rule behind the calls is not given here.

Legend:
PC-12 [1] = experiment: (§1) Cytotoxicity against rat PC-12 cells assessed as cell viability at 40 uM measured after 24 hrs by Alamar blue assay relative to control; format: cell-based; conditions: pc-12, 24 h, 40 µM
Summary of the method: (§2)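 PC-12 neuronal cells incubated 24 h with compound at 40 µM. Viability read with Alamar Blue and expressed as percent of untreated cells.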

[2] = as §1; format: cell-based; conditions: PC-12 cells, read-out: Activity; summary of the method: as §2
[3] = biological target: T1, Amyloid-beta precursor protein (Homo sapiens, UniProt P05067); experiment: Inhibition of amyloid beta (1 to 42 ) (unknown origin) self aggregation at 40 uM after 24 hrs by thioflavin-T fluorescence method
T1 sequence (P05067 whole entry): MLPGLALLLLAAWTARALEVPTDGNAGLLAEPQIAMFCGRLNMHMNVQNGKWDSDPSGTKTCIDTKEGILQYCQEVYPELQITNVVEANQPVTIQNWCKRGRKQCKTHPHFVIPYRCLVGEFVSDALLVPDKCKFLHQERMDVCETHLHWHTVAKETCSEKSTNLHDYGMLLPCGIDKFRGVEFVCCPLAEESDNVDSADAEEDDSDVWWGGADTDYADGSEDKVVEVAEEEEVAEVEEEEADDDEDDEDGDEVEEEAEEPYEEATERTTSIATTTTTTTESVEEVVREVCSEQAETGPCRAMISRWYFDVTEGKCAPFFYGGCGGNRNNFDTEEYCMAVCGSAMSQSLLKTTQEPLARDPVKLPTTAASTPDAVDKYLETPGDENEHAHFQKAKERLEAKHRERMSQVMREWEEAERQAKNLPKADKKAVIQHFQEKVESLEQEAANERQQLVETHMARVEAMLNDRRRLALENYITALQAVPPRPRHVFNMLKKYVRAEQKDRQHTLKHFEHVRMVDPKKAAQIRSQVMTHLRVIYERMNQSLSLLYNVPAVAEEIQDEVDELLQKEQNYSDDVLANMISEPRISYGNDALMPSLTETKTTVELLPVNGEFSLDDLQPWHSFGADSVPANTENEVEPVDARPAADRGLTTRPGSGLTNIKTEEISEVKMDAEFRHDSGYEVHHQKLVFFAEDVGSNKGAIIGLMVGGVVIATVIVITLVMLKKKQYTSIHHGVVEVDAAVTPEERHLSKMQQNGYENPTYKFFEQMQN
Summary of the method: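 Aβ42 (10 µM) incubated with compound (40 µM) for 24 h at 37 °C. Fibril formation quantified by Thioflavin T and given as percent of Aβ42 left to fibrillate alone. n = 3, Dunnett test.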

[4] = biological target: T1, Amyloid-beta precursor protein; experiment: Inhibition of amyloid beta (1 to 42 ) (unknown origin) self aggregation at 40 uM measured after 24 hrs in presence of copper ion by thioflavin-T fluorescence method
Summary of the method: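 Aβ42 (10 µM) incubated with Cu2+ (10 µM) and compound for 24 h at 37 °C with shaking at 180 rpm. Percent fibril formation determined by Thioflavin T. Compared against Aβ42 alone and Aβ42 + Cu2+ by Dunnett test. n = 3.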

[5] = Metal chelating activity assessed as Fe3+-compound complex formation by measuring hyperchromic shift at 50 uM incubated for 30 mins by UV-visible spectrophotometry
[6] = Metal chelating activity assessed as Cu2+-compound complex formation by measuring hyperchromic shift at 50 uM incubated for 30 mins by UV-visible spectrophotometry
[7] = Metal chelating activity assessed as Zn2+-compound complex formation by measuring hyperchromic shift at 50 uM incubated for 30 mins by UV-visible spectrophotometry
PC-12 [8] = experiment: Anti-inflammatory activity in rat PC-12 cells assessed as decrease in LPS-stimulated ROS accumulation at 40 uM measured after 24 hrs by DCFH-DA staining based FACS […] assay; format: functional, cell-based
Summary of the method: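 PC-12 cells inflamed with LPS (10 µg/mL), then treated with compound at 40 µM for 24 h. ROS measured by DCFDA flow cytometry. Cells gated on FSC/SSC, singlets selected (FSC area vs height), and dead cells excluded by propidium iodide. The percentage of DCFDA ROS-high live cells was taken from the FL1 vs FSC dot plot quadrant. n = 3.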

[9] = biological target: T1, Amyloid-beta precursor protein; experiment: Inhibition of amyloid beta (1 to 42 ) (unknown origin) self aggregation measured after 24 hrs by thioflavin-T fluorescence method
[10] = Metal chelating activity assessed as Cu2+-compound complex formation at compound:Cu2+ concentration ratio of 1:1 to 1:6 incubated for 30 mins by UV-visible spectrophotometry
Summary of the method: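 Compound titrated with Cu2+ at compound:Cu ratios 1:1 to 1:6 in HEPES buffer at room temperature. UV–vis spectra recorded over about 240–320 nm. Absorbance plotted against ratio and fitted linearly.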

[11] = Metal chelating activity assessed as Fe3+-compound complex formation at compound:Fe3+ concentration ratio of 1:1 to 1:5 incubated for 30 mins by UV-visible spectrophotometry
Summary of the method: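 Compound combined with Fe3+ at compound:Fe ratios 1:1, 1:3 and 1:5 in HEPES buffer at room temperature. UV–vis spectra recorded over about 250–350 nm.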

[12] = Metal chelating activity assessed as Zn2+-compound complex formation at incremental dose of compound incubated for 30 mins by UV-visible spectrophotometry

Structure (SMILES): OC(c1ccc(NCc2cn(-c3ccccc3)nn2)cc1)(C(F)(F)F)C(F)(F)F
Activity (PC-12 [1]): Toxic

Structure (SMILES): COc1ccc(-n2cc(CNc3ccc(C(O)(C(F)(F)F)C(F)(F)F)cc3)nn2)cc1OC
viability at 24 h, 40 µM [2]: > 60% | inhibition [3]: Active | inhibition [4]: < 50%

Structure (SMILES): O=C(Nc1ccc(C(O)(C(F)(F)F)C(F)(F)F)cc1)c1cn(-c2ccccc2)nn1
Activity (PC-12 [1]): Toxic

Structure (SMILES): Cc1ccc(-n2cc(C(=O)Nc3ccc(C(O)(C(F)(F)F)C(F)(F)F)cc3)nn2)cc1C
viability at 24 h, 40 µM [2]: > 60% | inhibition [3]: Active | inhibition [4]: < 50% | Activity [5]: Active | Activity [6]: Active | Activity [7]: Active | Activity (PC-12 [8]): Active | IC50 [9]: 4.6 µM | Activity [10]: Active | Activity [11]: Active | Activity [12]: Active

Structure (SMILES): Cc1ccc(-n2cc(CNc3ccc(C(O)(C(F)(F)F)C(F)(F)F)cc3)nn2)cc1C
viability at 24 h, 40 µM [2]: > 60% | inhibition [3]: inactive

The next lines start with results.

inhibition [3]: Active
Structure (SMILES): Cc1ccc(NC(=O)c2cn(-c3ccc(C(O)(C(F)(F)F)C(F)(F)F)cc3)nn2)cc1C
viability at 24 h, 40 µM [2]: > 60%

inhibition [3]: inactive
Structure (SMILES): O=C(Nc1ccccc1)c1cn(-c2ccc(C(O)(C(F)(F)F)C(F)(F)F)cc2)nn1
viability at 24 h, 40 µM [2]: > 60%
